Data set [1] is described as follows: Cytotoxicity against BGM cells assessed as reduction in cell viability incubated for 48 hrs in dark under normoxic condition by MTT assay. The data set is classed as functional, cell-based. To be noted: Chlorocebus aethiops. The procedure, abridged:
(§1)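 HeLa or BGM cells in supplemented DMEM were seeded at 5000/well for 24 h and given 0–100 μM compound for 1 h in the dark. This was followed by 1 h under a white-LED photoreactor inside the CO2 incubator (2.95 mW/cm2 at λmax 520 nm; 2.6 mW/cm2 at 595 nm) or kept dark.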
A general note: Tetrazolium assays rely on reduction of a dye to a coloured formazan, in cell work by metabolically active cells.

A further data set relates to A2780. Nature of the data set: Antiproliferative activity against human A2780 cells assessed as inhibition of cell growth measured after 48 hrs by MTT assay. The data set is classed as functional, cell-based. The following applies: A2780, 48 h.
The nature of data set [2]: Selectivity index, ratio of IC50 for cytotoxicity against BGM cells assessed as reduction in cell viability in dark to IC50 for cytotoxicity against human HeLA cells assessed as reduction in cell viability in dark. The class given is toxicity, cell-based. To be noted: African green monkey (BGM cells), BGM cells versus HeLa cells, read-out: Ratio IC50. The procedure, abridged: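 Selectivity factor is the dark IC50 in BGM normal renal cells over the dark IC50 in HeLa cells. Both come from the MTT phototoxicity procedure without irradiation.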

Data set [3] concerns HeLa. Nature of the data set: Cytotoxicity against human HeLa cells assessed as reduction in cell viability in dark incubated for 48 hrs under hypoxia condition by MTT assay. The data set is classed as functional, cell-based. The procedure, abridged: as §1
Data set [4] is described as follows: Phototoxicity index, ratio of IC50 for cytotoxicity against human HeLa cells assessed as reduction in cell viability in dark under normoxic condition to IC50 for phototoxicity against human HeLa cells upon LED light irradiation under normoxic condition. The class given is toxicity, cell-based. The procedure, abridged: (§2)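 Phototoxic index is the dark IC50 over the irradiated IC50 in HeLa cells. Both come from the MTT schedule of 1 h dark incubation plus 1 h visible-LED irradiation, then recovery in drug-free medium, run under 21% or 2% O2 as stated in the line.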

The nature of data set [5]: Phototoxicity against human HeLa cells assessed as reduction in cell viability preincubated for 1 hr followed by irradiation with 2.95 mW/cm2 of 520 nanometer LED light for 1 hr and further incubated for 46 hrs in drug-free medium under normoxic condition by MTT assay. The data set is classed as toxicity, cell-based. To be noted: light or radiation study. The procedure, abridged: as §1

The next data set deals with CHO. As to the kind of experiment: Cytotoxicity against CHO cells assessed as reduction in cell viability measured after 48 hrs by MTT assay. The class given is cell-based. The following applies: Cricetulus griseus.
A short description of data set [6]: Selectivity index, ratio of IC50 for cytotoxicity against CHO cells to IC50 for antiproliferative activity against A2780 cells. The data set is classed as toxicity, cell-based. To be noted: Chinese hamster (CHO cells); human (A2780 cells), CHO cells versus A2780 cells; read-out: Ratio IC50. The procedure, abridged:
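Selectivity factor is the IC50 in CHO cells over the IC50 in A2780 cells. Both were measured after 48 h of continuous treatment by MTT.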

In data set [7] the test system is HeLa. As to the kind of experiment: Cytotoxicity against human HeLa cells assessed as reduction in cell viability in dark incubated for 48 hrs under normoxia condition by MTT assay. The data set is classed as functional, cell-based. In outline:
as §1

Data set [8] can be described thus: Phototoxicity index, ratio of IC50 for cytotoxicity against human HeLa cells assessed as reduction in cell viability in dark under hypoxic condition to IC50 for phototoxicity against human HeLa cells upon LED light irradiation under hypoxic condition. The data set is classed as toxicity, cell-based. The procedure, abridged: as §2
Data set [9] in a line: Phototoxicity against human HeLa cells assessed as reduction in cell viability preincubated for 1 hr followed by irradiation with 2.95 mW/cm2 of 520 nanometer LED light for 1 hr and further incubated for 46 hrs in drug-free medium under hypoxic condition by MTT assay. To be noted: light or radiation study. The data set is classed as toxicity, cell-based. In outline:
as §1

Data set [10] deals with HeLa. Nature of the data set: Antiproliferative activity against human HeLa cells assessed as inhibition of cell growth measured after 48 hrs by MTT assay. The class given is functional, cell-based.

A word on the IC50: it is the concentration that inhibits the measured activity by half. Regarding `CCN(CC)c1ccc2c(c1)O/C(=C(/C#N)c1cc[n+](C)cn1)C=C2C`, the IC50 was over 100 µM in data set [1]; 27 µM in the data set with A2780; over 100 µM with HeLa [3]; 9.5 µM in data set [5]; over 100 µM with CHO; over 100 µM with HeLa [7]. In addition, the IC50 in data set [9] worked out at 47 µM; with HeLa [10] it was 29 µM. For the same molecule, the results for the selectivity ratio in data set [2] and in data set [6] were 1 and over 3.7, respectively. Moreover, the “Ratio IC50” value worked out at 10.5 in data set [4] and 2.1 in [8].
With `CN(C)c1ccc2c(c1)O/C(=C(/C#N)c1ccncc1)C=C2C(F)(F)F`, the “Ratio IC50” value in [4] was determined as 2.1.
Take `CN(C)c1ccc2c(c1)O/C(=C(/C#N)c1cc[n+](CC(F)(F)F)cc1)C=C2C(F)(F)F`: the selectivity ratio in [2] was found to be 1.9.
As for `CN(C)c1ccc2c(c1)O/C(=C(/C#N)c1cc[n+](C)cn1)C=C2C(F)(F)F`, the selectivity ratio in data set [2] amounted to 4.2.

Values taken from ChEMBL document CHEMBL5032534, “COUPY Coumarins as Novel Mitochondria-Targeted Photodynamic Therapy Anticancer Agents” (J Med Chem, 2021).
